The values that follow come from ChEMBL document CHEMBL1123087, “Synthesis and antimetastatic properties of stereoisomeric tricyclic bis(dioxopiperazines) in the Lewis lung carcinoma model” (1985).

The structures appear in SMILES notation.

Common to all, as to assay type: functional
The species named for experiment [1] is Mus musculus. The experiment in a line: Autopsy data was evaluated as average lung weight, mg. A digest of the protocol:
(§1)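 BDF1 female mice (19–21 g); Lewis lung carcinoma, 10⁶ cells implanted im in the leg on day 0, and the tumor-bearing leg amputated on day 8. Dosing after amputation was 160 mg/kg ip from day 8, Q2Dx4, given as a saline suspension. Survival was tracked to day 40. Mice dying and those killed on day 40 were autopsied for body weight, lung weight and metastasis counts (<2 mm, >2 mm). Survival was reported as median survival time and %ILS, with ≥25% ILS counted as active.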

The species named for experiment [2] is Mus musculus. The experiment in a line: Autopsy data was evaluated as average number of metastasis in <2 mm. The procedure, abridged:
as §1

The species named for experiment [3] is Mus musculus. Briefly: Autopsy data was evaluated as average number of metastasis in >2 mm. A digest of the protocol:
as §1

For experiment [4], the species on record is Mus musculus. Briefly: Autopsy data was evaluated as average body weight/g. A digest of the protocol:
as §1

Experiment [5] has as its system Mus musculus. The experiment in a line: Effect on postoperative lewis lung carcinoma model, was evaluated as increase in life span on BDF1 female mice, administered intraperitoneally. A digest of the protocol: as §1
The test system of experiment [6] is Mus musculus. Briefly: Effect on postoperative lewis lung carcinoma model, was evaluated as […] on BDF1 female mice, administered intraperitoneally. On the set-up: unit not given beside the values. The procedure, abridged: as §1

Turning to `O=C1CN2C[C@@H]3C(=O)N(CN4CCOCC4)C(=O)CN3C[C@@H]2C(=O)N1CN1CCOCC1`, the Average lung weight in the experiment listed under Mus musculus [1] stood at 358 mg. The figures for the “Average No. of metastasis” value in the experiment filed under Mus musculus [2] and in the experiment filed under Mus musculus [3] were 0 and 6, respectively. Moreover, the Average body weight in the experiment filed under Mus musculus [4] worked out at 19.2 g. The “Increase in life span” value in the experiment on Mus musculus [5] was above 48%. The same compound gave an MST in the experiment with Mus musculus [6] above 40.

On to `O=C1CN2C[C@H]3C(=O)NC(=O)CN3C[C@@H]2C(=O)N1`, for which the Average lung weight in the experiment listed under Mus musculus [1] was 853 mg. The figures for the “Average No. of metastasis” value in the experiment filed under Mus musculus [2] and in the experiment listed under Mus musculus [3] were 0 and 48, respectively. This compound also yielded an Average body weight in the experiment filed under Mus musculus [4] of 16.9 g. Also, the “Increase in life span” value in the experiment on Mus musculus [5] is reported as 4%. In the experiment with Mus musculus [6], the MST amounted to 28.

`O=C1CN2C[C@H]3C(=O)N(CN4CCOCC4)C(=O)CN3C[C@@H]2C(=O)N1CN1CCOCC1`: in the experiment filed under Mus musculus [1], the Average lung weight came out at 700 mg. For the same compound, the “Average No. of metastasis” value in the experiment listed under Mus musculus [2] came to 0; in the experiment listed under Mus musculus [3], 38. In the experiment listed under Mus musculus [4], the Average body weight is given as 18.9 g. In addition, the “Increase in life span” value with Mus musculus [5] is below 0%. In addition, the MST in the experiment on Mus musculus [6] is reported as 26.

Compound `O=C1CN2C[C@@H]3C(=O)NC(=O)CN3C[C@@H]2C(=O)N1` returned an Average lung weight in the experiment filed under Mus musculus [1] of 640 mg. Besides, the results for the “Average No. of metastasis” value in the experiment filed under Mus musculus [2] and in the experiment listed under Mus musculus [3] were 0 and 22, respectively. For the same compound, the Average body weight in the experiment filed under Mus musculus [4] turned out to be 19.3 g. Also, the “Increase in life span” value in the experiment on Mus musculus [5] was found to be 4%. The compound further had an MST with Mus musculus [6] of 28.
